Experimental data: paper PMC4036123 (Cancer chemotherapy and pharmacology, 2014)
Where two headings read alike, the source gives them in different places.

Legend:
RPMI-8226 cells = assay: Cellular proliferation assay; format: cell-based; details: Homo sapiens, RPMI-8226, 48 h, read-out: IC50 (cell viability)
U266 cells = assay: Cellular proliferation assay; format: cell-based; details: Homo sapiens, U-266, 48 h, read-out: IC50 (cell viability)
[1] = tested on: proteasome chymotrypsin-like activity; assay: Proteasome-Glo assay in intact MM cells, chymotrypsin-like activity; format: cell-based, human; details: read-out: Chymotrypsin-like IC50, 24 hours incubation
Summary of the method: (§1)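 MM.1S, MM.1R and RPMI-8226 human myeloma lines were grown in RPMI medium with 10% FBS and antibiotics. Activity was read as luminescence with the Proteasome-Glo kit, following the manufacturer's protocol.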

[2] = tested on: proteasome trypsin-like activity; assay: Proteasome-Glo assay in intact MM cells, trypsin-like activity; format: cell-based, human; details: read-out: Trypsin-like IC50, 24 hours incubation
Summary of the method: as §1

MM.1S cells = assay: In vitro cell invasion assay; format: cell-based, human; details: MM.1S cells pretreated at IC50 value, Matrigel invasion chamber

CC(C)C[C@H](NC(=O)[C@H](Cc1ccccc1)NC(=O)c1cnccn1)B(O)O [Bortezomib]
IC50 (RPMI-8226 cells): […] | IC50 (U266 cells): 13.5 nM | IC50 ([1]; MM1R cell line): […] | IC50 ([1]; MM1S cell line): […] | IC50 ([1]; RPMI822G cell line): […] | IC50 ([1]; U266 cell line): […] | IC50 ([2]; MM1R cell line): > 18 nM | IC50 ([2]; MM1S cell line): > 18 nM | IC50 ([2]; RPMI822G cell line): > 18 nM | IC50 ([2]; U266 cell line): > 18 nM | inhibition of invasiveness compared to control (MM.1S cells): 37.42%
